Test results taken from ChEMBL document CHEMBL4428028, “Novel Combretastatin-2-aminoimidazole Analogues as Potent Tubulin Assembly Inhibitors: Exploration of Unique Pharmacophoric Impact of Bridging Skeleton and Aryl Moiety” (J Med Chem, 2016).
Values belong to the molecule of their own block, whether it stands above or below them. Calls of active or inactive are those of the source. The calls are words filed in the database; no cut-off is given here.

Assays:
[1] = system: MCF7; assay: Antiproliferative activity against human MCF7 cells incubated for 48 hrs by sulforhodamine B assay; format: functional, cell-based; conditions: MCF7, 48 h
Outline: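 MCF-7 cells (1 × 10⁵ cells/mL) attached 24 h in MEM with 10% FBS, 37 °C, 5% CO2. Exposed to serial dilutions, DMSO final <0.1%, for 48 h. TCA (50%) fixation, sulforhodamine B staining, IC50 determined. Three independent sets.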

[2] = system: HeLa; assay: Antiproliferative activity against human HeLa cells incubated for 24 hrs by sulforhodamine B assay; format: functional, cell-based
Outline: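 HeLa cells (1 × 10⁵ cells/mL) attached 24 h in MEM with 10% FBS, 37 °C, 5% CO2. Then treated with serial dilutions, DMSO final <0.1%, for 24 h. Fixed with 50% TCA, sulforhodamine B read-out, IC50 derived. Three independent experiments.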

[3] = Binding affinity to goat brain tubulin assessed as reduction in binding of 5-(Quinolin-3-yl)-4-(3,4,5-trimethoxyphenyl)-1H-imidazol-2-amine to tubulin incubated for 15 mins by fluorescence based assay; parameters: species or system Ovis aries
Outline: (§1)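 Goat brain tubulin (3 μM) was preincubated with competitor (1–20 μM) in 25 mM PIPES, pH 6.8, for 15 min at 25 °C. The 2-aminoimidazole probe (6 μM) was then added for 15 min at 25 °C. Emission was recorded at 420–520 nm with excitation at 350 nm. Ki was calculated as EC50/(1 + L/Kd). Three sets were run.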

[4] = Inhibition of goat brain tubulin assembly incubated for 10 mins by spectrophotometry; parameters: species or system Ovis aries
Outline: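 Goat brain tubulin (12 μM; glutamate-purified, >97% pure) held 10 min on ice with compound in 25 mM PIPES, 1 mM EGTA, 3 mM MgCl2, 1 M glutamate. Then 1 mM GTP added. Assembly followed at 350 nm, 37 °C, for 20 min. Three independent experiments.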

[5] = species on record: Ovis aries; assay: Binding affinity to goat brain tubulin incubated for 15 mins in presence of podophyllotoxin by fluorescence based assay; outline: as §1
[6] = system: MDA-MB-231; assay: Antiproliferative activity against human MDA-MB-231 cells incubated for 24 hrs by sulforhodamine B assay; format: functional, cell-based; conditions: MDA-MB-231, 24 h
Outline: (§2)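 Cells grown in DMEM with 2.2 g/L sodium bicarbonate, 10% FBS and antibiotic–antimycotic at 37 °C under 5% CO2. Compounds were dissolved in DMSO and diluted in medium (final DMSO <0.1%). Cells were exposed to a concentration series for 24 h, fixed with 50% TCA and stained with sulforhodamine B. IC50 was derived from three independent experiments.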

[7] = species on record: Ovis aries; assay: Binding affinity to goat brain tubulin at 6 uM incubated for 10 mins after 10 mins incubation with 10 and 30 uM vinblastine by fluorescence based assay
[8] = target: T1, Tubulin (Homo sapiens) (UniProt P68371+Q9H4B7+P0DPH7+P68366+Q13509+Q71U36+P04350+Q3ZCM7+P07437+P68363+Q9BQE3+Q6PEY2+Q13885+Q9BVA1+Q9BUF5); assay: Induction of interphase microtubule network depolymerization in human MCF7 cells at 5 nM incubated for 24 hrs by immunostaining method; format: cell-based
[9] = system: MCF7; assay: Induction of cell cycle arrest in human MCF7 cells assessed as accumulation at S phase at 5 nM incubated for 24 hrs by propidium iodide staining based flow cytometry (reference value: 35%); format: functional
[10] = system: MCF7; assay: Induction of mitosis block in human MCF7 cells assessed as phospho-histone H3 (Ser10) staining positive cells level at 10 nM incubated for 24 hrs by immunostaining (reference value: 8 +/- 1%); format: functional
[11] = system: EMT6; assay: Antiproliferative activity against drug resistant mouse EMT6/AR1 cells incubated for 24 hrs by sulforhodamine B assay; format: functional, cell-based; conditions: EMT6, 24 h; outline: as §2
[12] = system: MCF7; assay: Induction of cell cycle arrest in human MCF7 cells assessed as accumulation at G1 phase at 10 nM incubated for 24 hrs by propidium iodide staining based flow cytometry (reference value: 49%); format: functional
[13] = system: MCF7; assay: Induction of mitosis block in human MCF7 cells assessed as phospho-histone H3 (Ser10) staining positive cells level at 5 nM incubated for 24 hrs by immunostaining (reference value: 8 +/- 1%); format: functional
[14] = species on record: Ovis aries; assay: (§3) Binding affinity to goat brain tubulin incubated for 10 mins by tryptophan fluorescence quenching based assay
Outline: (§4)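 Goat brain tubulin (2 μM), purified with 1 M glutamate, incubated 10 min at 25 °C with compound (1–20 μM) in 25 mM PIPES, pH 6.8. Tryptophan fluorescence read with excitation 295 nm. Kd obtained by fitting ΔF = ΔFmax·L/(Kd + L). Four independent sets.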

[15] = as §3; parameters: species or system Ovis aries; outline: as §4
[16] = system: MCF7; assay: Induction of cell cycle arrest in human MCF7 cells assessed as accumulation at G2/M phase at 5 nM incubated for 24 hrs by propidium iodide staining based flow cytometry (reference value: 16%); format: functional
[17] = system: MCF7; assay: Induction of mitosis block in human MCF7 cells at 5 and 10 uM incubated for 24 hrs by immunostaining; format: functional, cell-based
[18] = system: MCF7; assay: Induction of cell cycle arrest in human MCF7 cells assessed as accumulation at S phase at 10 nM incubated for 24 hrs by propidium iodide staining based flow cytometry (reference value: 35%); format: functional
[19] = target: T1, Tubulin (Homo sapiens); assay: Induction of interphase microtubule network depolymerization in human MCF7 cells at 10 nM incubated for 24 hrs by immunostaining method; format: cell-based
[20] = species on record: Ovis aries; assay: Binding affinity to goat brain tubulin at 5 and 10 uM incubated for 10 mins by fluorescence based assay
Outline: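 Goat brain tubulin (2 μM) incubated 10 min at 25 °C with compound (5 and 10 μM) in 25 mM PIPES, pH 6.8. Ligand fluorescence spectra recorded at 420–520 nm, excitation 350 nm. Done three times.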

[21] = system: MCF7; assay: Induction of cell cycle arrest in human MCF7 cells assessed as accumulation at G1 phase at 5 nM incubated for 24 hrs by propidium iodide staining based flow cytometry (reference value: 49%); format: functional
[22] = species on record: Ovis aries; assay: Binding affinity to goat brain tubulin incubated for 15 mins in presence of CA-4 by fluorescence based assay
Outline: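 Tubulin (3 μM) preincubated with CA-4 (1–20 μM) in 25 mM PIPES, pH 6.8, 15 min at 25 °C. Then 6 μM compound added for another 15 min at 25 °C. Spectra 420–520 nm taken with excitation 350 nm. Ki from Ki = EC50/(1 + L/Kd). Three sets.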

[23] = species on record: Ovis aries; assay: Binding affinity to goat brain tubulin at 10 uM pre-incubated for 30 mins before 50 uM podophyllotoxin exposure for 30 mins by fluorescence based assay
Outline: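 Displacement assay: tubulin was first incubated with the 2-aminoimidazole ligand for 30 min. It was then incubated without or with 50 μM podophyllotoxin or 50 μM CA-4 for a further 30 min. The read-out was the drop in fluorescence of the tubulin–ligand complex.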

[24] = system: MCF7; assay: Induction of cell cycle arrest in human MCF7 cells assessed as accumulation at G2/M phase at 10 nM incubated for 24 hrs by propidium iodide staining based flow cytometry (reference value: 16%); format: functional
[25] = species on record: Ovis aries; assay: Binding affinity to goat brain tubulin at 10 uM pre-incubated for 30 mins before 50 uM CA-4 exposure for 30 mins by fluorescence based assay
Outline: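 Tubulin first incubated 30 min with test compound, then 30 min without or with 50 μM CA-4 or 50 μM podophyllotoxin. Read-out is fluorescence of the tubulin–compound complex.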

[26] = species on record: Ovis aries; assay: Binding affinity to goat brain tubulin at 6 uM […] with 10 and 30 uM paclitaxel by fluorescence based assay
[27] = system: MCF7; assay: Induction of mitotic spindle disturbance in human MCF7 cells assessed as monopolar spindle formation at 5 and 10 nM incubated for 24 hrs by immunostaining; format: functional, cell-based
[28] = system: MDA-MB-231; assay: Inhibition of cell migration of human MDA-MB-231 cells at 50 nM by wound closure assay; format: functional
Outline: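 MDA-MB-231 cells grown to 90% confluency in 35 mm dishes and scratched with a microtip. Incubated without or with compound. Wound closure imaged at 0, 4 and 18 h and expressed as percent closure.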

[29] = system: Huh-7; assay: Antiproliferative activity against human HuH7 cells incubated for 24 hrs by sulforhodamine B assay; format: functional, cell-based; conditions: Huh-7, 24 h; outline: as §2

IC50 [1]: 6 µM
IC50 [2]: 8 µM
Structure (SMILES): COc1cc(-c2nc(N)[nH]c2-c2cccc(N)c2)cc(OC)c1OC

Structure (SMILES): COc1cc([C@@H]2c3cc4c(cc3[C@H](O)[C@H]3COC(=O)[C@H]23)OCO4)cc(OC)c1OC [PODOFILOX]
Kd [3]: 0.3 µM

IC50 [1]: 0.071 µM
IC50 [2]: 0.068 µM
IC50 [4]: 11 µM
Structure (SMILES): COc1ccc(-c2[nH]c(N)nc2-c2cc(OC)c(OC)c(OC)c2)cc1OC

IC50 [1]: 3 µM
IC50 [2]: 3.4 µM
Structure (SMILES): COc1cc(-c2nc(N)[nH]c2-c2ccc(F)cc2)cc(OC)c1OC

IC50 [1]: 21 µM
IC50 [2]: 18 µM
Structure (SMILES): COc1cc(-c2nc(N)[nH]c2-c2ccc(N)nc2)cc(OC)c1OC

IC50 [1]: 8 µM
IC50 [2]: 3 µM
Structure (SMILES): COc1cc(-c2nc(N)[nH]c2-c2ccc(Cl)cc2)cc(OC)c1OC

IC50 [1]: 0.174 µM
IC50 [2]: 0.166 µM
IC50 [4]: 13 µM
Structure (SMILES): COc1ccc(-c2[nH]c(N)nc2-c2cc(OC)c(OC)c(OC)c2)cc1

IC50 [1]: 12 µM
IC50 [2]: 8 µM
Structure (SMILES): COc1cc(-c2nc(N)[nH]c2-c2cc(OC)c(OC)c(OC)c2)cc(OC)c1OC

Structure (SMILES): COc1cc(-c2nc(N)[nH]c2-c2cnc3ccccc3c2)cc(OC)c1OC
Activity [5]: inactive
IC50 [6]: 0.096 µM
Activity [7]: Active
Activity [8]: Active
Activity [9]: 25%
Activity [10]: 26%
IC50 [11]: 0.35 µM
IC50 [1]: 0.003 µM
Activity [12]: 16%
Activity [13]: 15%
Activity [14]: Dose-dependent effect
Kd [15]: 1.9 µM
Activity [16]: 40%
Activity [17]: Active
Activity [18]: 10%
Activity [19]: Active
Activity [20]: Active
Activity [21]: 34%
Activity [22]: inactive
Activity [23]: inactive
IC50 [2]: 0.01 µM
Activity [24]: 74%
Activity [25]: inactive
Activity [26]: Active
IC50 [4]: 1.6 µM
inhibition ([4]; Ovis aries): Dose-dependent effect
Activity [27]: Active
inhibition at 0.05 µM [28]: 56%
IC50 [29]: 0.335 µM
